Active and inactive are the calls of the source. The calls are words filed in the database; no cut-off is given here.
Assays:
[1] = Antitumor activity against human Acute myeloid leukemic cell xenografted in nu/nu mouse assessed as increase in median survival time at 120 mg/kg, po administered for 2 days and measured after 10 days in presence of cytarabine (reference value: 34 days); details: time 2 day
[2] = biological target: Aurora kinase A (Homo sapiens) (UniProt O14965); assay: Inhibition of N-terminal 6His-tagged recombinant full-length human Aurora-A expressed in Sf21 cells assessed as residual activity at 1 uM relative to control
NCI-H1650 = assay: Antiproliferative activity against human NCI-H1650 cells assessed as inhibition of cell growth incubated for 72 hrs by cell-titer glo assay; format: functional, cell-based; details: NCI-H1650, 72 h
In short: (§1)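 Cells from ATCC or ECACC, kept in supplier-recommended medium with 1% penicillin-streptomycin at 37°C, 5% CO₂. Seeded at 10,000–30,000/cm² (adherent) or 100,000/mL (nonadherent) in medium with 10% fetal calf serum. Dosed after 24 h in duplicate with serial dilutions. Viable cells read by CellTiter-Glo 72 h later. IC50 from sigmoidal fit. At least two independent experiments.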

C-33-A = assay: Antiproliferative activity against human C-33-A cells assessed as inhibition of cell growth incubated for 72 hrs by cell-titer glo assay; format: functional, cell-based
In short: (§2)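 Cells seeded 10,000–30,000/cm² (adherent) or 100,000/mL (suspension) in medium with 10% fetal calf serum; after 24 h treated in duplicate with serial dilutions for 72 h. Viable cells read by CellTiter-Glo luminescence; IC50 from sigmoidal fit; at least two independent experiments.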

SW-620 = assay: Antiproliferative activity against human SW620 cells assessed as inhibition of cell growth incubated for 72 hrs by cell-titer glo assay; format: functional, cell-based; details: SW-620, 72 h
A2780 [3] = assay: In vivo inhibition of PLK1 in human A2780 cells xenografted in nu/nu mouse assessed as increased TCTP phosphorylation on Ser46 at 60 mg/kg, po administered for 6 to 12 hrs hrs by Western blotting analysis; format: functional, organism-based; details: time lower 6.0 hrs, time upper […]
A2780 [4] = assay: Antiproliferative activity against human A2780 cells assessed as reduction in cell number at 0.5 to 1 uM incubated for 8 hrs followed by compound washout and measured after 24 to 48 hrs by cell titer glow assay; format: functional, cell-based; details: dose 0.5-1 µM
In short: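 A2780 cells exposed to 0.5 or 1 μmol/L for 8 hours, then compound withdrawn; cells replated and grown 24 and 48 hours in drug-free medium before assessing cell growth.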

[5] = biological target: Eukaryotic translation initiation factor 2-alpha kinase 3 (Homo sapiens, UniProt Q9NZJ5); assay: Inhibition of PERK (unknown origin) in presence of [gamma-33P]ATP
Sequence of Eukaryotic translation initiation factor 2-alpha kinase 3 (Q9NZJ5 whole entry): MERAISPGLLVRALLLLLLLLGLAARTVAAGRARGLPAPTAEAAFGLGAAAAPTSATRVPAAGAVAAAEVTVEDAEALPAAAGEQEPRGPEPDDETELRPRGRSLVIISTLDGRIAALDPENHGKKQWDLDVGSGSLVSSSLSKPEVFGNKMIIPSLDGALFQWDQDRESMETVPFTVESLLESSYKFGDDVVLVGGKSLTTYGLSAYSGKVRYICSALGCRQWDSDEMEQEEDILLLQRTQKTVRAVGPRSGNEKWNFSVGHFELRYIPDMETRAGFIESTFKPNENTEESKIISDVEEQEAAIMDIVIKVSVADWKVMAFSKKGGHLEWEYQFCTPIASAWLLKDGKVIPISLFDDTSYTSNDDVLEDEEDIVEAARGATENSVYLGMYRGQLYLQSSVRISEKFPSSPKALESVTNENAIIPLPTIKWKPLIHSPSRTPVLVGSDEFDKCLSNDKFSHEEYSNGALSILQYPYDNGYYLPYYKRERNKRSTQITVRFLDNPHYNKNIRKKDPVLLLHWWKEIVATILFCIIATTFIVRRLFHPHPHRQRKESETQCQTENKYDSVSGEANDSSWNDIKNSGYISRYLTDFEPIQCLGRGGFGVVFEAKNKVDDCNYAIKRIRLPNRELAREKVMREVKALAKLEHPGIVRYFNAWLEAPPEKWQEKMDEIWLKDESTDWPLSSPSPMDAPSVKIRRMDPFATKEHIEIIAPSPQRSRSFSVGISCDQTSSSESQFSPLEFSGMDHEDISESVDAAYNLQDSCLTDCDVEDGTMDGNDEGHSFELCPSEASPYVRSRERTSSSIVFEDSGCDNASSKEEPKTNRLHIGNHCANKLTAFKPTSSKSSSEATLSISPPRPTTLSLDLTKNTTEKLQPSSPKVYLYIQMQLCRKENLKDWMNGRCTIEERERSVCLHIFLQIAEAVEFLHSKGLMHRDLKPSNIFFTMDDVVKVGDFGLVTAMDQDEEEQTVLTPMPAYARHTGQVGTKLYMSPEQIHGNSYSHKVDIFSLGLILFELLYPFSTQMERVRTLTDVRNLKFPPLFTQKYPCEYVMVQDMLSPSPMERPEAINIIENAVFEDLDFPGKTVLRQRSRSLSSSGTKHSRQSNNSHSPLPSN

A2780 [6] = assay: Induction of cell cycle arrest in human A2780 cells assessed as accumulation of cells in G2/M phase by measuring NPM phosphorylation on Thr199 incubated for 24 hrs by Western blotting analysis; format: functional, cell-based; details: dose 0.02-0.2 µmol/L
In short: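 A2780 ovarian carcinoma cells treated 24 h with a range of concentrations, with DMSO and nocodazole controls. 20 µg protein extract separated by SDS-PAGE and immunoblotted with chemiluminescent detection. Probed for total and phospho-Thr210 PLK1, phospho-Ser10 histone H3, phospho-Thr199 NPM and phospho-Tyr15 CDK1. Total NPM, tubulin and total CDK1 served as loading controls.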

[7] = biological target: Insulin-like growth factor 1 receptor (Homo sapiens) (UniProt P08069); assay: Inhibition of N-terminal 6His-tagged recombinant human IGF-1R (959 to end residues) expressed in baculovirus infected Sf21 cells assessed as residual activity at 1 uM relative to control
Sequence of Insulin-like growth factor 1 receptor (Homo sapiens) (P08069 31-736 limits assumed): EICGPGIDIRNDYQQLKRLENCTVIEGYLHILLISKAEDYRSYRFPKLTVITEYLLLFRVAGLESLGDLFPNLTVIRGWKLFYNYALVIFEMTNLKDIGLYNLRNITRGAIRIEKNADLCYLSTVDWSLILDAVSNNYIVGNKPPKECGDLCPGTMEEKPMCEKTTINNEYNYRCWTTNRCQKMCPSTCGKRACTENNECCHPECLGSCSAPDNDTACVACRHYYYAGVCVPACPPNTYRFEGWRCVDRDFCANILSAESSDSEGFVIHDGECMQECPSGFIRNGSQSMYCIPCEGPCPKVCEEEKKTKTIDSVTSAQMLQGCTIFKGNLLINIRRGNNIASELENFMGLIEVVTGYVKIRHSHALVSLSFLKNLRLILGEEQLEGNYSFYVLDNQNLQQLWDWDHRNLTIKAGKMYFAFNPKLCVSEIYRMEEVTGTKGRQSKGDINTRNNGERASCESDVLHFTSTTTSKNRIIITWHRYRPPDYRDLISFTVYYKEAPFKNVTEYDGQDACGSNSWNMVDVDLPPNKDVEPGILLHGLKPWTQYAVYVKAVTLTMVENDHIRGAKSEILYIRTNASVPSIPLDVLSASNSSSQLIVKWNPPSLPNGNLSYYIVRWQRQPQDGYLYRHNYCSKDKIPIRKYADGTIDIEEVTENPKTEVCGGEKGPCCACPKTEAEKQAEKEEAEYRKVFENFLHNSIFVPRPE
Sequence of Insulin-like growth factor 1 receptor (Homo sapiens) (P08069 741-1367 limits assumed): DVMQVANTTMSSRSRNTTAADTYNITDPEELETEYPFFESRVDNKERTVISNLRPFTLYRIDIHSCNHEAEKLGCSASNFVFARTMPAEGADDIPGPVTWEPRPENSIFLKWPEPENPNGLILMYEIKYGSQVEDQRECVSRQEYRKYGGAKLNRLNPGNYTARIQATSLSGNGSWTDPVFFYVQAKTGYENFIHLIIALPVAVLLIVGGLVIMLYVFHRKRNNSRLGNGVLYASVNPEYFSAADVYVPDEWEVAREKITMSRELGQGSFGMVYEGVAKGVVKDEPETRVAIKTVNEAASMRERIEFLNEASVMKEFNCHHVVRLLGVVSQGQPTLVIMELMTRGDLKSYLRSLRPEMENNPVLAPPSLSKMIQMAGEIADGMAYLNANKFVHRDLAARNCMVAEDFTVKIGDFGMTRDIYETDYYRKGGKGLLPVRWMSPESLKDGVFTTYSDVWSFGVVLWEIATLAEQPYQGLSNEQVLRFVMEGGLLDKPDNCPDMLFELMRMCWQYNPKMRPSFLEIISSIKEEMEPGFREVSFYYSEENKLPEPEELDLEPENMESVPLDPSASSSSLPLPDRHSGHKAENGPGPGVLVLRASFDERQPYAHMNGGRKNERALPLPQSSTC

HEL = assay: Antiproliferative activity against human HEL cells assessed as inhibition of cell growth incubated for 72 hrs by cell-titer glo assay; format: functional, cell-based
In short: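 Cells seeded at 10,000–30,000/cm² (adherent) or 100,000/mL (nonadherent) in medium with 10% fetal calf serum; after 24 h, treated in duplicate with serial dilutions for 72 h. Viable cell number read by CellTiter-Glo luminescence; IC50 from sigmoidal fit; at least two independent experiments.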

[8] = biological target: Testis-specific serine/threonine-protein kinase 1 (Homo sapiens) (UniProt Q9BXA7); assay: Inhibition of 6His-tagged recombinant human full length TSSK1 expressed in baculovirus infected Sf21 cells assessed as residual activity at 1 uM relative to control
Sequence of Testis-specific serine/threonine-protein kinase 1 (Homo sapiens) (Q9BXA7 whole entry): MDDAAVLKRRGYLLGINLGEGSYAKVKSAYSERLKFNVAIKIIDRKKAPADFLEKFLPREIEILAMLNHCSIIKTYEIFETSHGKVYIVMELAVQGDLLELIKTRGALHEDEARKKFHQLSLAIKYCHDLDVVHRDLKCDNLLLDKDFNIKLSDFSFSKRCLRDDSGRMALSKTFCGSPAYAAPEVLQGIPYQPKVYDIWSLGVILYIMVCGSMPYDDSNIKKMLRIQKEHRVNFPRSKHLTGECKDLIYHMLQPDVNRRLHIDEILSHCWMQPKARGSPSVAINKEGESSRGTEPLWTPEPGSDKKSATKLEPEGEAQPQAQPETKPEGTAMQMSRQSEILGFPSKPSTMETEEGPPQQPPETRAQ

[9] = biological target: Dual specificity mitogen-activated protein kinase kinase 7 (Homo sapiens) (UniProt O14733); assay: Inhibition of N-terminal GST-tagged recombinant human MKK7beta (2 to end residues) expressed in E. coli assessed as residual activity at 1 uM relative to control
Sequence of Dual specificity mitogen-activated protein kinase kinase 7 (Homo sapiens) (O14733 whole entry): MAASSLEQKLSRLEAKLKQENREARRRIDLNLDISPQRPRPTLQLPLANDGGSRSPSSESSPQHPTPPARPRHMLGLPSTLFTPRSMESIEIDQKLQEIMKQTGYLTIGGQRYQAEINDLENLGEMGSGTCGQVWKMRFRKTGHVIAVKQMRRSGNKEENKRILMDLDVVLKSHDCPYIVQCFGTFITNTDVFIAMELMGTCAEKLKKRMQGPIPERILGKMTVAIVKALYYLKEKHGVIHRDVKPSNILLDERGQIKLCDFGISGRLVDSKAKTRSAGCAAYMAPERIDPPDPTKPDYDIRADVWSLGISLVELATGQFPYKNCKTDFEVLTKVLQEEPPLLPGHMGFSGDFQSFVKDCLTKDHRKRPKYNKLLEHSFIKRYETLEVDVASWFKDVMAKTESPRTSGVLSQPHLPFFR

CAMA-1 = assay: Antiproliferative activity against human CAMA-1 cells assessed as inhibition of cell growth incubated for 72 hrs by cell-titer glo assay; format: functional, cell-based; details: CAMA-1, 72 h
In short: as §2

[10] = tested on: Angiopoietin-1 receptor (Homo sapiens), Q02763 [R849W]; assay: Inhibition of N-terminal His6-tagged recombinant human Tie2 (771 to end residues) R849W mutant expressed in baculovirus infected Sf21 cells assessed as residual activity at 0.1 uM relative to control
UACC-257 = assay: Antiproliferative activity against human UACC-257 cells assessed as inhibition of cell growth incubated for 72 hrs by cell-titer glo assay; format: functional, cell-based; details: UACC-257, 72 h
[11] = Antiproliferative activity against human SUPM2 cells assessed as inhibition of cell growth incubated for 72 hrs by cell-titer glo assay; format: functional, cell-based; details: SUP-M2, 72 h
[12] = biological target: Glycogen synthase kinase-3 beta (Homo sapiens, UniProt P49841); assay: Inhibition of GSK3beta (unknown origin) in presence of [gamma-33P]ATP
Sequence of Glycogen synthase kinase-3 beta (P49841 whole entry): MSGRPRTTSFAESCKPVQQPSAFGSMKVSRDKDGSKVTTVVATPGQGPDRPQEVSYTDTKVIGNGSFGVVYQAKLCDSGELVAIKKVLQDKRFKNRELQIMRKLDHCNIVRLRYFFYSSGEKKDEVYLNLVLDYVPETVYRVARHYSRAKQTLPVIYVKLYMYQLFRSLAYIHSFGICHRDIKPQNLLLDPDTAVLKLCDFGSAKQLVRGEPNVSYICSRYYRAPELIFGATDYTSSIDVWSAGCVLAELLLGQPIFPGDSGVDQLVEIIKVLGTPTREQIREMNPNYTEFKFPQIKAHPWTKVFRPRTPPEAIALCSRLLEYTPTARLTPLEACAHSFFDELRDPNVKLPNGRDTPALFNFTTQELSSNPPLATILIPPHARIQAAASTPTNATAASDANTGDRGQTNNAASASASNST

[13] = biological target: Serine/threonine-protein kinase Nek3 (Homo sapiens) (UniProt P51956); assay: Inhibition of N-terminal 6His-tagged recombinant full length human NEK3 expressed in baculovirus infected Sf21 cells assessed as residual activity at 0.1 uM relative to control
[14] = biological target: Insulin receptor-related protein (Homo sapiens) (UniProt P14616); assay: Inhibition of N-terminal 6His-tagged recombinant human IRR (944 to 1266 residues) expressed in baculovirus infected Sf21 cells assessed as residual activity at 1 uM relative to control
Sequence of Insulin receptor-related protein (Homo sapiens) (P14616 27-742 limits assumed): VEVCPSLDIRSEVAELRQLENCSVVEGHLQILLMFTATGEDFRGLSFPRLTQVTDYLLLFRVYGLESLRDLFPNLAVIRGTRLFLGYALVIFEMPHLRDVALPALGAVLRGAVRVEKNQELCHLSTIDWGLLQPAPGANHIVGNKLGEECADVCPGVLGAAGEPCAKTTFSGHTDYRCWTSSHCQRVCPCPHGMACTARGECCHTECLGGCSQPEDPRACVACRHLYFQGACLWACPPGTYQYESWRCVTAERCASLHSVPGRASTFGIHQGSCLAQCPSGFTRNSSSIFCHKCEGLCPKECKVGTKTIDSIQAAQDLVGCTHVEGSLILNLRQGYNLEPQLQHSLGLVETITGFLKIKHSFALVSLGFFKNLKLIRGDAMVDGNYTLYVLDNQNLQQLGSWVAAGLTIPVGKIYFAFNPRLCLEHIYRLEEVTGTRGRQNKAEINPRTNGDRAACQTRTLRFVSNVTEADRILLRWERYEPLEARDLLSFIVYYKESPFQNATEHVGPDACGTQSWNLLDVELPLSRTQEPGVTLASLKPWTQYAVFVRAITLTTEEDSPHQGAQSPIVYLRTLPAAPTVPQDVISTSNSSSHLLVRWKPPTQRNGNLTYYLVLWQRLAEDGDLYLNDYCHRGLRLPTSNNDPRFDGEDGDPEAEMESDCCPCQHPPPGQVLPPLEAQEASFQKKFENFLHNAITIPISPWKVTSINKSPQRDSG
Sequence of Insulin receptor-related protein (Homo sapiens) (P14616 747-1297 limits assumed): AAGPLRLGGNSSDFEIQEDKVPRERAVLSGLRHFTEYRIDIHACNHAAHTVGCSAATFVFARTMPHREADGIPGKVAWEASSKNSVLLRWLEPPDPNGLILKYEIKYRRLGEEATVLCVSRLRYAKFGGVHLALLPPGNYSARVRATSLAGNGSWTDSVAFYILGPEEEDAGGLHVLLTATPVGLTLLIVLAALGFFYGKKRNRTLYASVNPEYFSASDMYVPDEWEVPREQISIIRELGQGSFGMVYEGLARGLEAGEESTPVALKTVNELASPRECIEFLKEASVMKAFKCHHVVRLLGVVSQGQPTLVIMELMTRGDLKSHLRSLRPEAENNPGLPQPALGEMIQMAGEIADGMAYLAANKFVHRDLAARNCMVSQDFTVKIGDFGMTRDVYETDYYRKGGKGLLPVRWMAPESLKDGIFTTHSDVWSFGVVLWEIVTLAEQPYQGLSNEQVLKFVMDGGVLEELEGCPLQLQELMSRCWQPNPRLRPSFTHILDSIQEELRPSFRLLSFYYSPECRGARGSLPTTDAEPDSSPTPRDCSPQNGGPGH

[15] = Half-life in Sprague-Dawley rat at 10 mg/kg, po by LC-MS analysis; format: ADME, organism-based; details: in vivo
[16] = biological target: Casein kinase I isoform gamma-2 (Homo sapiens) (UniProt P78368); assay: Inhibition of N-terminal 6His-tagged recombinant human CK1gamma2 ( 18 to end residues) expressed in baculovirus infected Sf21 cells assessed as residual activity at 1 uM relative to control
[17] = biological target: cAMP-dependent protein kinase (PKA) (Homo sapiens) (UniProt P22694+P17612+P22612); assay: Inhibition of recombinant human full-length PKA expressed in E.coli BL21 (DE3) pLysS cells assessed as residual activity at 0.1 uM relative to control
NCI-H838 = assay: Antiproliferative activity against human NCI-H838 cells assessed as inhibition of cell growth incubated for 72 hrs by cell-titer glo assay; format: functional, cell-based; details: NCI-H838, 72 h
In short: as §1

[18] = biological target: Tyrosine-protein kinase Fes/Fps (Homo sapiens) (UniProt P07332); assay: Inhibition of N-terminal His6-tagged recombinant full length human Fes expressed in baculovirus infected Sf21 cells assessed as residual activity at 0.1 uM relative to control

Structure (SMILES): CN1CCN(c2ccc(OC(F)(F)F)c(Nc3ncc4c(n3)-c3c(c(C(N)=O)nn3CCO)CC4)c2)CC1 [ONVANSERTIB]
- Time [1]: 79 days
- Activity [2]: 113%
- IC50 (NCI-H1650): 2420 nM
- IC50 (C-33-A): 61 nM
- IC50 (SW-620): 37 nM
- inhibition (A2780 [3]): inactive
- Activity (A2780 [4]): Active
- IC50 [5]: > 10000 nM
- Activity (A2780 [6]): Dose-Dependent Effect
- Activity [7]: 114%
- IC50 (HEL): 48 nM
- Activity [8]: 20%
- Activity [9]: 80%
- IC50 (CAMA-1): 350 nM
- Activity [10]: 74%
- IC50 (UACC-257): 441 nM
- IC50 [11]: 43 nM
- IC50 [12]: > 10000 nM
- Activity [13]: 127%
- Activity [14]: 114%
- half-life [15]: 3.1 h
- Activity [16]: 69%
- Activity [17]: 141%
- IC50 (NCI-H838): 119 nM
- Activity [18]: 73%

— ChEMBL document CHEMBL5678806, “NMS-P937, an orally available, specific small-molecule polo-like kinase 1 inhibitor with antitumor activity in solid and hematologic malignancies” (Mol Cancer Ther, 2012)
